How the values were obtained:
[1] = test system: rats; experiment: Attentional set-shifting task; assay type: in vivo, rat; details: 15 mg/kg ip, male rats, dosed 1 h before testing, vs vehicle
How it was run: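 Rats were handled 1 min at least three times in the week before testing. The test compound was suspended in 0.1% Tween80, 0.1% silicone antifoam and 1% methylcellulose in water and given ip at 5 mL/kg, 1 h before testing. Over four days: pre-habituation, habituation, training, then a single test of seven discriminations (SD, CD, CDR, ID, IDR, ED, EDR). The first four trials were unscored; criterion was six consecutive correct. Analysis: two-way repeated-measures ANOVA with Tukey post hoc.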

[2] = Drug concentration in free plasma and CSF after dosing; assay type: in vivo, rat; details: for Drug Concentration CSF: 15 mg/kg ip
How it was run: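 After 1 h acclimation, rats received vehicle or test compound, suspended in 0.1% Tween80, 0.1% silicone antifoam and 1% methylcellulose in water, given ip at 5 mL/kg. At 1 or 4 h, rats were anaesthetised with isoflurane and sampled. Blood was spun at 2000 g, 4°C, 10 min for plasma. CSF and plasma were stored at −80°C, then compound levels were measured by LC-MS/MS.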

[3] = molecular target: T1, COMT (Rattus norvegicus, UniProt P22734); experiment: Frontal cortex microdialysis: DA, HVA and DOPAC in extracellular fluid; assay type: in vivo; details: 20 min samples for 2 h after dosing, vs vehicle
T1 sequence (P22734 44-264 limits assumed): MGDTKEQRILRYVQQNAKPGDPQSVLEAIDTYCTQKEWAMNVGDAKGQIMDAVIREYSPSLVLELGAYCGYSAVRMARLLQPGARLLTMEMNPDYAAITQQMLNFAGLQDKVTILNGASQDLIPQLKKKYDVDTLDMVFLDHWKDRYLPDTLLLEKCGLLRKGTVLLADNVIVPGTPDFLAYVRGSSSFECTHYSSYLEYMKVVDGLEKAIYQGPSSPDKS

[4] = male, rat, plasma (free, unbound concentration), intraperitoneal, 15 mg/kg

With `Cc1ccc(C(=O)c2cc(O)c(O)c([N+](=O)[O-])c2)cc1` [Tolcapone, tolcapone] the “ASST performance (trials to criterion), ED stage” value [1] was “improved ED stage performance”, the “Drug Concentration CSF” value ([2]; female rats, 4 h) was “BLQ” and the “Drug Concentration CSF” value ([2]; male rats, 1 h) was “BLQ”. For the same compound, the “Drug Concentration CSF” value ([2]; male rats, 4 h) was “BLQ”, the concentration at 4 h ([2]; female, rat, plasma (free, unbound concentration), intraperitoneal, 15 mg/kg) was 10 nM and the concentration at 1 h [2, 4] was 35 nM. For the same compound, the concentration at 4 h [2, 4] was 4 nM, the “extracellular DOPAC concentration, frontal cortex” value [3] was “significantly increased DOPAC for the 40–120-min time points” and the “extracellular HVA concentration, frontal cortex” value [3] was “significantly decreased HVA for the 40–120-min time points”.

Reference: paper PMC7790123 (Psychopharmacology, 2020)
